Assay results gathered from unrelated publications.
Compare with care: the assays were run in different laboratories.
Target: Glycogen synthase kinase-3 beta (GSK3B, Homo sapiens, UniProt P49841)
Mode: inhibitor

Compound | assay | conditions | inhibition
COc1cccc2c(NCc3ccccc3)nc(-n3c(N)nc4ccccc43)nc12 | target engagement in cells, chemoproteomics | 20 mM | 1%
O=C(CSc1nc2nccnc2c(=O)n1CCc1ccccc1)Nc1nccs1 | enzyme activity | 10 µM | -5%
COc1ccc(-c2nc3ccc(C4=NNC(=O)CC4C)cc3[nH]2)cc1 (stereo not shown) | enzyme activity, ADP detection | 100 µM | 21.5%
COc1cc2ncnc(Nc3ccc(Oc4ccccc4)cc3C)c2cc1OC | enzyme activity | 1 µM | -2%
CCN(CC)CCNC(=O)c1c(C)[nH]c(/C=C2\C(=O)Nc3ccc(F)cc32)c1C | enzyme activity | 0.3 µM | -4%
CN(c1ncccc1CNc1nc(Nc2ccc3c(c2)CC(=O)N3)ncc1C(F)(F)F)S(C)(=O)=O | enzyme activity | 1 µM | 92.7%
COc1ccc2c(c1)O[C@H]1c3ccc(OC)cc3OC[C@@H]21 | enzyme activity, ADP detection | 100 µM | 32.9%
c1ccc(CNc2nc(N3CCOc4ccccc43)nc3c2CCCC3)cc1 | target engagement in cells, chemoproteomics | 20 mM | -3.9%
CC/C(=N\NC(=O)NCc1cccc(O)c1)c1ccc(O)c(C)c1O | enzyme activity | 0.1 µM | 8.6%
NC(=O)c1cnccn1 | enzyme activity, ADP detection | 100 µM | 7.9%
CN(C)C1CCN(CC#Cc2nn(C3CCCC3)c3nc(NCc4ccccc4)ncc23)C1 (stereo not shown) | enzyme activity, FRET | 0.1 µM | -4%
NS(=O)(=O)Cc1noc2ccccc12 | enzyme activity, ADP detection | 100 µM | 21.9%
Nc1nc(Nc2ccc(S(N)(=O)=O)cc2)sc1C(=O)c1ccccc1[N+](=O)[O-] | enzyme activity | 0.1 µM | 60 to 66%
